Shown are actives, neighbours in structure and some others; about 3% of the full set was active somewhere.
MC4R antagonist: antagonists of human melanocortin 4 receptor (MC4R). MC4R-expressing cells, MTII-stimulated cAMP, LANCE TR-FRET. inhibition, % at 6.5 µM. 360,000 compounds, 0.48% hits;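 active = inhibition above its plate's cutoff, the mean of tested wells on that plate plus 3 SD, cut at about 29% in these data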;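 also: 0% = Melanotan II alone and 100% = Melanotan II plus saturating MCL0020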
Target sequence (P32245 whole entry, looked up): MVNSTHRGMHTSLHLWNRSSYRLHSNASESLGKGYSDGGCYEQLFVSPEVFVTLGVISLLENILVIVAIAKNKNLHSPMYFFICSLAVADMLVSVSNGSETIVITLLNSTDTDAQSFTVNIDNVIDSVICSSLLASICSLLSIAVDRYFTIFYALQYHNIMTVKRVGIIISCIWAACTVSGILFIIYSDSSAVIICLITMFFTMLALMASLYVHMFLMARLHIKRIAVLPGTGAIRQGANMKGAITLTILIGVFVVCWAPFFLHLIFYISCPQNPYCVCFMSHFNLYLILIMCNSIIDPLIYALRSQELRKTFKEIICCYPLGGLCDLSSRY
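System – human MC4R-expressing U2OS cells · Also added – Melanotan II · Dosing – one concentration, 6.5 µM nominal · Timing – 30-min compound, 1-h challenge, 1-h detection, room temperature · Measured by – Eu-cAMP/anti-cAMP TR-FRET, emission 671 nm · Replicates – singlicate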
Beta2AR agonist: activates human beta-2 adrenergic receptor causing internalization; response, % (test concentration not listed); 340,000 compounds, 0.43% hits; Am2.2-beta2AR cells, FAP receptor internalization, flow cytometry; P07550;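 active = response above a set limit, near 3 SD of response in nonfluorescent compounds, cut at about 42% in these data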
PfG6PD inh: PfG6PD (Plasmodium falciparum) enzyme inhibition | PfGluPho enzyme, NADPH resazurin-diaphorase fluorescence | inhibition, % at 20 µM | 350,000 compounds, 0.78% hits;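 active = inhibition reaching at least a set limit at 20 µM in the primary screen, cut at about 59% in these data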;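 also: 0% = DMSO wells with substrate and 100% = DMSO wells lacking glucose-6-phosphate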
ABHD5-PLIN5 inh: blocks binding of human ABHD5 to perilipin-5; Split G. princeps luciferase complementation, luminescence, 4 h; inhibition, % at 4 µM; 360,000 compounds, 0.78% hits; AID 602281;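 active = inhibition above the mean inhibition across every tested compound plus 3 SD, cut at about 22% in these data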;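 also: 0% = DMSO only wells and the 100% control is not disclosed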
MC4R barr agon: human MC4R agonism via beta-arrestin. AID 540308. 360,000 compounds, 0.98% hits. U2OS MC4R beta-arrestin complementation, luminescence; percent of melanotan II response, DMSO zero. P32245. activation, % at 8.9 µM;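 active = activation above a per-plate cutoff, the mean activation of sample wells on that plate plus 3 SD, cut at about 8% in these data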
MC4R barr ag: human MC4R beta-arrestin agonism confirmation | U2OS MC4R beta-arrestin recruitment, luminescence; scaled DMSO 0%, Melanotan II 100% | 2,400 compounds, 31% hits | activation, % at 8.9 µM | AID 602192 | shares compounds with MC4R barr agon;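 active = mean activation across replicates above the hit cutoff set in the earlier primary screen, cut at about 8% in these data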
MOR DOR agonist: counter-screen for MC4R agonists: agonists of mu-delta opioid heterodimer | AID 602194 | shares compounds with MC4R barr agon | 2,400 compounds, 5.8% hits | activation, % at 9.2 µM | U2OS PathHunter beta-arrestin, beta-gal luminescence; percent of deltorphin B response, DMSO zero;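 active = mean activation across replicates exceeds the hit threshold derived in the earlier primary screen, cut at about 18% in these data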;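 also: 100% = deltorphin B at 0.9 µM final and 0% = DMSO alone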
Numbers without * were called inactive.

O=C(NC(=S)NCc1ccc(-c2nc3ccccc3s2)cc1)c1ccco1 was read as MC4R antagonist -2, Beta2AR agonist 21, PfG6PD inh -6, ABHD5-PLIN5 inh 1, MC4R barr agon 28*, MC4R barr ag 6 and MOR DOR agonist 2.
Screening COc1ccc(-c2sc3ccc(N4CCOCC4)cc3c2C#Cc2ccsc2)cc1 returned MC4R antagonist 5, Beta2AR agonist 7, PfG6PD inh -2, ABHD5-PLIN5 inh 3 and MC4R barr agon -1.
`Cc1nc2sc(C(=O)O)c(N)c2c2c1COC(C)(C)C2` gave MC4R antagonist 7, Beta2AR agonist -1, PfG6PD inh 54, ABHD5-PLIN5 inh -18 and MC4R barr agon -2.
Screening S=c1[nH]c(-c2ccc(Br)cc2)cn1CCc1ccccc1 returned MC4R antagonist 4, Beta2AR agonist -5, PfG6PD inh 6, ABHD5-PLIN5 inh -7, MC4R barr agon 19*, MC4R barr ag -1 and MOR DOR agonist 5.
N#Cc1sc2nc(C3CC3)cc(-c3ccccc3)c2c1N was read as MC4R antagonist 18, Beta2AR agonist -12, PfG6PD inh 7, ABHD5-PLIN5 inh -6 and MC4R barr agon -1.
Screening CS(=O)(=O)c1ccccc1C(=O)Nc1ccc(-c2nc3ccccc3[nH]2)cc1 returned MC4R antagonist -1, Beta2AR agonist -3, PfG6PD inh 6, ABHD5-PLIN5 inh 3 and MC4R barr agon -2.
Screening CCOc1ccccc1C(=O)NCC(=O)NCCSc1ccc(Br)cc1 returned MC4R antagonist -2, Beta2AR agonist -2, PfG6PD inh 3, ABHD5-PLIN5 inh 1, MC4R barr agon 15*, MC4R barr ag 2 and MOR DOR agonist 5.
Screening Cc1cccc2cc3c(NC(=O)c4ccccn4)nn(C)c3nc12 returned MC4R antagonist -3, Beta2AR agonist 4, PfG6PD inh -4, ABHD5-PLIN5 inh 18, MC4R barr agon 13*, MC4R barr ag 2 and MOR DOR agonist 4.
Screening O=C(O)/C=C/C(=O)Nc1ccc(C2(c3ccc(NC(=O)/C=C/C(=O)O)cc3)c3ccccc3-c3ccccc32)cc1 returned MC4R antagonist -1, Beta2AR agonist 5, PfG6PD inh -41, ABHD5-PLIN5 inh -20, MC4R barr agon 53*, MC4R barr ag 1 and MOR DOR agonist 1.
Screening CC(=O)Nc1cc(-c2ccc(N)nc2)cn2c(-c3cccc(C(F)(F)F)c3)cnc12 returned MC4R antagonist 1, ABHD5-PLIN5 inh 17, MC4R barr agon 19*, MC4R barr ag 9.8* and MOR DOR agonist 3.
For COc1ccc(COc2ccsc2C(=O)Nc2ccc(Cl)c(Cl)c2)cc1 the results were MC4R antagonist -6, Beta2AR agonist 2, PfG6PD inh 8, ABHD5-PLIN5 inh -4, MC4R barr agon 12*, MC4R barr ag 25* and MOR DOR agonist 3.
`CCOC(=O)c1ccc(NC(=S)Nc2cccc(C)n2)cc1` gave MC4R antagonist 1, Beta2AR agonist -6, PfG6PD inh -17, ABHD5-PLIN5 inh -9, MC4R barr agon 22*, MC4R barr ag 7 and MOR DOR agonist 7.
COc1ccc(C2=C3C(=O)OCC3Cc3ncn(Cc4ccccc4)c32)cc1 (configuration not stated) was read as MC4R antagonist 8, Beta2AR agonist -15, PfG6PD inh 13, ABHD5-PLIN5 inh 4 and MC4R barr agon 0.
`Cc1ccc(NC(=O)c2cc(S(=O)(=O)Nc3ccc(C)cc3)cs2)cc1` gave MC4R antagonist -3, Beta2AR agonist 7, PfG6PD inh -7, ABHD5-PLIN5 inh -6, MC4R barr agon 9.6*, MC4R barr ag 13* and MOR DOR agonist 17.
`COc1cccc(C(=O)Nc2nnc(-c3cccs3)s2)c1` gave MC4R antagonist -3, Beta2AR agonist -10, PfG6PD inh 31, ABHD5-PLIN5 inh -5, MC4R barr agon 15*, MC4R barr ag 0 and MOR DOR agonist 4.
Screening O=C(Nc1ccc(Nc2ccccc2)cc1)c1cc([N+](=O)[O-])ccc1Cl returned MC4R antagonist 0, Beta2AR agonist 10, PfG6PD inh 20, ABHD5-PLIN5 inh 0 and MC4R barr agon -1.
COc1cc(Cn2c(-c3nonc3N)nc3ccccc32)ccc1C was read as MC4R antagonist -25, Beta2AR agonist 1, PfG6PD inh -7, ABHD5-PLIN5 inh 2, MC4R barr agon 10*, MC4R barr ag -4 and MOR DOR agonist 4.
Screening COc1ccc(NC(=O)c2ccccc2NC(=O)c2ccccc2)cc1 returned MC4R antagonist 3, Beta2AR agonist -4, PfG6PD inh -3, ABHD5-PLIN5 inh 4, MC4R barr agon 9.6*, MC4R barr ag 2 and MOR DOR agonist 5.
For CCOc1ccc(N=Nc2ccc(O)c3ncccc23)cc1 the results were MC4R antagonist 0, Beta2AR agonist 23, PfG6PD inh -5, ABHD5-PLIN5 inh 3 and MC4R barr agon -1.
For CCC(C(=O)Nc1nnc(-c2ccco2)s1)c1ccccc1 (configuration not stated) the results were MC4R antagonist 15, Beta2AR agonist -3, PfG6PD inh 9, ABHD5-PLIN5 inh 8, MC4R barr agon 10*, MC4R barr ag 2 and MOR DOR agonist 6.
Screening COc1ccc(N(CC(=O)N2CCC(C(N)=O)CC2)S(=O)(=O)c2ccccc2)cc1 returned MC4R antagonist 14, Beta2AR agonist -3, PfG6PD inh 4, ABHD5-PLIN5 inh 0 and MC4R barr agon 3.
`COc1ccc(C2c3ccc(O)cc3Oc3ncn4nc(-c5ccccn5)nc4c32)cc1` (configuration not stated) gave MC4R antagonist 3, Beta2AR agonist -6, PfG6PD inh -3, ABHD5-PLIN5 inh 5, MC4R barr agon 49*, MC4R barr ag 9.5* and MOR DOR agonist 10.
For COc1ccc(-c2nc3c(c(=O)c4ccccc4n3C)c(=O)n2Cc2ccccc2)cc1 the results were MC4R antagonist 9, Beta2AR agonist -16, PfG6PD inh 8, ABHD5-PLIN5 inh 0 and MC4R barr agon 0.
For COc1ccc(-c2sc3ccc(N4CCOCC4)cc3c2C#CC(C)(C)O)cc1 the results were MC4R antagonist 18, Beta2AR agonist 9, PfG6PD inh 21, ABHD5-PLIN5 inh -5, MC4R barr agon 23*, MC4R barr ag 8 and MOR DOR agonist 2.
`Cc1ccsc1CN(C)CC(=O)N(C)CC(=O)Nc1c(Cl)cccc1Cl` gave MC4R antagonist 9, PfG6PD inh -7, ABHD5-PLIN5 inh -2 and MC4R barr agon 2.

Assay outcomes (PubChem BioAssay)
